ChEMBL document CHEMBL3227967, “Quantitative structure-activity relationships in 1-aryl-2-(alkylamino)ethanol antimalarials” (J Med Chem, 1979)

Columns and labels:
[1] = tested on: Plasmodium berghei; experiment: Antimalarial activity against Plasmodium berghei; format: functional
[2] = Lipophilicity, log P of the compound in 0.1 N HCl solution; format: physicochemical; conditions: 0.1 N HCl solution; read-out: logP
Method in brief: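 Partition coefficients of the hydrochloride salts were measured from 0.1 N HCl solution unless a footnote says otherwise. Some entries were not measured. They were calculated by adding the Δlog P of the corresponding phenanthrene analogues to the measured log P of a reference hydrochloride.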

SMILES | log(1/C) [1] | logP [2]
CCN(CC)CC(O)c1cc(Cl)cc2ccc(-c3ccc(Cl)cc3)nc12 (stereo not drawn) | 2.12 | –
CCCCCCN(CCCCCC)CC(O)c1cccc2c1cc(Cl)c1ccccc12 (stereo not drawn) | 2.39 | –
CCCCCCCN(CCCCCCC)CC(O)c1cccc2c1ccc1ccc(C(F)(F)F)cc12 (stereo not drawn) | 2.34 | –
CCCCCN(CCCCC)CC(O)c1cccc2c1ccc1ccccc12 (stereo not drawn) | 2.33 | –
CCCCCCCN(CCCCCCC)CC(O)c1cccc2c1c(Br)cc1ccccc12 (stereo not drawn) | 2.27 | –
CCCCN(CCCC)CC(O)c1cccc2c1cc(Cl)c1ccccc12 (stereo not drawn) | 2.26 | –
CCCCN(CCCC)CC(O)c1cccc2c1cc(Br)c1ccccc12 (stereo not drawn) | 2.15 | –
CCCCCN(CCCCC)CC(O)c1cccc2c1cc(Cl)c1ccccc12 (stereo not drawn) | 2.14 | –
CCCCN(CCCC)CC(O)c1cccc2c1ccc1ccccc12 (stereo not drawn) | 2.06 | –
CCCCCCN(CCCCCC)CC(O)c1cccc2c1ccc1ccccc12 (stereo not drawn) | 2.03 | –
CCCN(CCC)CC(O)c1cccc2c1cc(Cl)c1ccccc12 (stereo not drawn) | 2.02 | –
CCCCCCCN(CCCCCCC)CC(O)c1cccc2c3ccccc3c3ccccc3c12 (stereo not drawn) | 2.28 | –
CCCCCCCN(CCCCCCC)CC(O)c1ccc2ccc3cccc(C(F)(F)F)c3c2c1 (stereo not drawn) | 2.58 | –
CCCCN(CCCC)CC(O)c1ccc2ccc3cccc(C(F)(F)F)c3c2c1 (stereo not drawn) | 2.23 | –
CCCCCCN(CCCCCC)CC(O)c1cccc2ccc3cccc(Br)c3c12 (stereo not drawn) | 2.39 | –
CCCCN(CCCC)CC(O)c1cccc2ccc3cccc(Cl)c3c12 (stereo not drawn) | 2.3 | –
CCCCN(CCCC)CC(O)c1cccc2ccc3cccc(Br)c3c12 (stereo not drawn) | 2.23 | –
CCCCCCN(CCCCCC)CC(O)c1cccc2ccc3ccccc3c12 (stereo not drawn) | 2.2 | –
CCCCCCCN(CCCCCCC)CC(O)c1cccc2ccc3ccccc3c12 (stereo not drawn) | 2.19 | –
CCCCN(CCCC)CC(O)c1cccc2ccc3ccccc3c12 (stereo not drawn) | 2.09 | –
CCCCCCCN(CCCCCCC)CC(O)c1cc2cnccc2c2ccccc12 (stereo not drawn) | 2.47 | –
CCCCN(CCCC)CC(O)c1cc2cnccc2c2c(Cl)cc(Cl)cc12 (stereo not drawn) | 2.42 | –
CCCCN(CCCC)CC(O)c1cc2ccncc2c2c(Cl)cc(Cl)cc12 (stereo not drawn) | 2.57 | –

SMILES | log(1/C) [1] | logP [2]
CCCCCCCN(CCCCCCC)CC(O)c1cc2ccncc2c2ccccc12 (stereo not drawn) | 2.33 | –
CCCCCCCN(CCCCCCC)CC(O)c1cc2ccc(Cl)cc2c2ncccc12 (stereo not drawn) | 2.48 | –
CCCCCCCN(CCCCCCC)CC(O)c1cc2ccccc2c2ncccc12 (stereo not drawn) | 2.25 | –
CCCCCCCN(CCCCCCC)CC(O)c1cc2ccc(Cl)cc2c2ccncc12 (stereo not drawn) | 2.31 | –
CCCCN(CCCC)CC(O)c1ccnc2c1cnc1cc(Cl)ccc12 (stereo not drawn) | 2.11 | –
CCCCN(CCCC)CC(O)c1ccc(Cl)c2ncccc12 (stereo not drawn) | 2.16 | –
CCN(CC)CC(O)c1cc2cc(Cl)cc(Cl)c2nc1-c1ccc(Cl)cc1 (stereo not drawn) | 2.47 | –
CCCCCCCN(CCCCCCC)CC(O)c1cc2cc(Cl)cc(Cl)c2nc1-c1ccc(Cl)cc1 (stereo not drawn) | 2.43 | –
CCCCN(CCCC)CC(O)c1cc2cc(Cl)cc(Cl)c2nc1-c1ccc(Cl)cc1 (stereo not drawn) | 2.32 | –
CCCCN(CCCC)CC(O)c1cc2ccc(Cl)cc2nc1-c1ccc(Cl)cc1 (stereo not drawn) | 2.2 | –
CCN(CC)CC(O)c1cc2ccc(Cl)cc2nc1-c1ccc(Cl)cc1 (stereo not drawn) | 2.11 | –
CCCCN(CCCC)CC(O)c1ccc(Cl)c2nc(-c3ccccc3)ccc12 (stereo not drawn) | 2.47 | –
CCCCN(CCCC)CC(O)c1cc(Cl)c2nc(-c3ccccc3)ccc2c1 (stereo not drawn) | 2.51 | –
CCCCCCCN(CCCCCCC)CC(O)c1cc(Cl)cc2ccc(-c3ccc(Cl)cc3)nc12 (stereo not drawn) | 2.34 | –
COc1ccc2nccc(C(O)CC3CCC(/C=C/Br)CN3)c2c1 (stereo not drawn) | – | 1.71
CC(C)c1cc(C(O)CC2CCCCN2)c2ccccc2n1 (stereo not drawn) | – | 1.58
CCCCCCCN(CCCCCCC)CC(O)c1cc2ncccc2c2ccccc12 (stereo not drawn) | – | 4.03
Cc1cc(C)c2ncc(C(O)CC3CCCCN3)cc2c1 (stereo not drawn) | – | 1.17
OC(CN1CCCCCC1)c1cc(Cl)c2nc(-c3ccccc3)ccc2c1 (stereo not drawn) | – | 3.62
Cc1cc(C(O)CN2CCCCCC2)c2nc(-c3ccccc3)ccc2c1 (stereo not drawn) | – | 3.47
N#CCCN(CC(O)c1cc2ccccc2c2ccccc12)C1CCCCC1 (stereo not drawn) | – | 2.27
N#CCCN(CCC#N)CC(O)c1cc2ccccc2c2ccccc12 (stereo not drawn) | – | 0.37
OC(CC1CCNCC1)c1cc2ccc(C(F)(F)F)cc2c2cc(C(F)(F)F)ccc12 (stereo not drawn) | – | 3.34

SMILES | log(1/C) [1] | logP [2]
CCCCN(CCCC)CC(O)c1c(OC)c2ccccc2c2ccccc12 (stereo not drawn) | – | 2.55
O=C(O)c1ccc2cc(C(O)CC3CCCCN3)c3ccc(C(F)(F)F)cc3c2c1 (stereo not drawn) | – | 2.14
NCC(O)c1cc2ccc(C(F)(F)F)cc2c2cc(C(F)(F)F)ccc12 (stereo not drawn) | – | 2.19
OC(CN1C=CN(c2ccccc2)C=C1)c1cc(-c2ccc(Cl)cc2)nc2c(Cl)cc(Cl)cc12 (stereo not drawn) | – | 6.11
OC(CN1C=CN(c2ccccc2)C=C1)c1cc(-c2ccc(Cl)cc2)nc2cc(Cl)ccc12 (stereo not drawn) | – | 5.4
OC(CNC12CC3CC(CC(C3)C1)C2)c1cc(-c2ccc(F)cc2)nc2cc(F)ccc12 (stereo not drawn) | – | 3.84
CCCCN(CCCC)CC(O)c1c(Br)c(-c2ccccc2)nc2ccccc12 (stereo not drawn) | – | 3.86
OC(CC1CCCCN1)c1cc(C(F)(F)F)nc2ccccc12 (stereo not drawn) | – | 0.93
OC(CC1CCCCN1)C1CC=Nc2c1cccc2C(F)(F)F (stereo not drawn) | – | 1.12
OC(CC1CCCCN1)c1ccnc2ccccc12 (stereo not drawn) | – | 0.05
OC(CC1CCCCN1)c1cc(C2CCCCC2)nc2ccccc12 (stereo not drawn) | – | 2.56
CCCCCCCN(CCCCCCC)CC(O)c1cc(-c2ccc(Br)cc2)nc(-c2ccc(Br)cc2)c1 (stereo not drawn) | – | 8.83
CCCCN(CCCC)CC(O)c1cc(-c2ccccc2C(F)(F)F)nc(C(F)(F)F)c1 (stereo not drawn) | – | 3.97
OC(CN1CCCCC1)c1cc2ccccc2c2sccc12 (stereo not drawn) | – | 1.73
CCCCCCCN(CCCCCCC)CC(O)c1cc2ccccc2c2cnccc12 (stereo not drawn) | – | 4.03
CCCCCCCN(CCCCCCC)CC(O)c1cc2ccccc2c2cccnc12 (stereo not drawn) | – | 4.03
CCCCCCCN(CCCCCCC)CC(O)c1cc2ccc(Br)cc2c2cccnc12 (stereo not drawn) | – | 4.89
CCCCCCCN(CCCCCCC)CC(O)c1cc2ccc(Cl)cc2c2cccnc12 (stereo not drawn) | – | 4.74
CCCCNCC(O)c1cc(/C=C/c2ccc(C(F)(F)F)cc2)nc(/C=C/c2ccc(C(F)(F)F)cc2)c1 (stereo not drawn) | – | 6.67
CCCCN(CCCC)CCC(O)c1cc2c(Cl)cc(Cl)cc2c2cc(C(F)(F)F)ccc12 (stereo not drawn) [HALOFANTRINE] | 4.47 | –
CC[C@H]1CN2CC[C@H]1C[C@H]2[C@H](O)c1ccnc2ccc(OC)cc12 [HYDROQUININE] | 2.04 | –
C=C[C@H]1CN2CC[C@H]1C[C@H]2[C@H](O)c1ccnc2ccc(OC)cc12 [QUININE] | 2.06 | –
